Blank lines part the entries; values can stand above or below the compound they belong to.
What was measured:
[1] = Selectivity ratio of for sigma 2 receptor in rat liver membrane homogenates to Ki for VAChT in Torpedo californica cholinergic synaptic vesicles; assay type: cell membranes
Procedure, shortened: (§1)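 Index calculated as Ki(σ1 or σ2)/Ki(VAChT). […] Averaged data were fit to a rectangular hyperbola, and each compound was assayed independently at least twice. σ Ki values come from the radioligand binding assays in guinea pig brain (σ1) and rat liver (σ2) membranes.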

[2] = Selectivity ratio of Ki for sigma 1 receptor in guinea pig brain membrane homogenates to Ki for VAChT in Torpedo californica cholinergic synaptic vesicles; assay type: cell membranes; procedure, shortened: as §1
[3] = target: Sigma non-opioid intracellular receptor 1 (Cavia porcellus, UniProt Q60492); experiment: Displacement of [3H](+)-pentazocine from sigma 1 receptor in guinea pig brain membrane homogenates after 90 mins by liquid scintillation counting; assay type: cell membranes
Sequence of Sigma non-opioid intracellular receptor 1 (Q60492 whole entry): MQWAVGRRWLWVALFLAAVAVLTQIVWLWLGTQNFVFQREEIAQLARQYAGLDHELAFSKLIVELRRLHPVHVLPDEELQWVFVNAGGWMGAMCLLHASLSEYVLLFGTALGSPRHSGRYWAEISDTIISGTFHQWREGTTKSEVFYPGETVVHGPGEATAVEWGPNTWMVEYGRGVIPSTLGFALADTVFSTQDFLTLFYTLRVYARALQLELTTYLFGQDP
Procedure, shortened: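 Compounds dissolved in DMF, DMSO or ethanol, then diluted in 50 mM Tris-HCl, 150 mM NaCl, 100 mM EDTA, pH 7.4. Guinea pig brain membranes (~300 μg protein) with ~5 nM [3H](+)-pentazocine, 90 min at room temperature. Nonspecific binding taken with 10 μM haloperidol. Filtered and counted. IC50 from one-site nonlinear fit. Ki by Cheng-Prusoff (Kd 7.89 nM), mean ± SEM.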

[4] = Displacement of [3H]DTG from sigma 2 receptor in rat liver membrane homogenates after 2 hrs by liquid scintillation counting; assay type: cell membranes
Procedure, shortened: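 Rat liver membranes (~300 μg protein) with ~5 nM [3H]DTG plus 1 μM (+)-pentazocine to mask σ1 sites, 2 h at room temperature. Compounds were diluted in pH 7.4 Tris-HCl/NaCl/EDTA buffer. Nonspecific binding taken with 10 μM haloperidol, then filtration and scintillation counting. IC50 from one-site regression. Ki by Cheng-Prusoff (Kd 30.73 nM), mean ± SEM.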

[5] = target: T1, Vesicular acetylcholine transporter (Torpedo californica, UniProt P81721); experiment: Displacement of [3H]vesamicol from VAChT in Torpedo californica cholinergic synaptic vesicles; set-up: species or system Tetronarce californica
T1 sequence (P81721 whole entry): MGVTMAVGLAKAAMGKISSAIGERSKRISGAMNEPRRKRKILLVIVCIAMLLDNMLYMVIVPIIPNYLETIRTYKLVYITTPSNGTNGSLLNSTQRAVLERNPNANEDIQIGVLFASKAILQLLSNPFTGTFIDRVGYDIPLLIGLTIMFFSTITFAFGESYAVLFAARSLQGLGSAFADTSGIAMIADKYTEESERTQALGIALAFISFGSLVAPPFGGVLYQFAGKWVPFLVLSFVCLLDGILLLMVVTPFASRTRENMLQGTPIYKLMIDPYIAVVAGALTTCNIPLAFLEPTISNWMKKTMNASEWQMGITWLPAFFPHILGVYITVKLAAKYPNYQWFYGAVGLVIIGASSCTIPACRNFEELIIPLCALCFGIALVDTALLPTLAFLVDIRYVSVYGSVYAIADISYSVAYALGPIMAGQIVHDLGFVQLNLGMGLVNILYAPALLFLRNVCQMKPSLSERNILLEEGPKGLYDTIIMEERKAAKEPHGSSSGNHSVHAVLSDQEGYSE
Procedure, shortened: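 Compounds tested as hydrochlorides. Averaged data fit by regression to a rectangular hyperbola to give Ki. Each compound assayed independently at least two times; Ki reported as mean ± SEM from at least three experiments.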

SMILES: O=C(c1ccc(I)s1)C1CCN([C@@H]2Cc3ccccc3C[C@H]2O)CC1 (relative stereo)
Ratio Ki [1]: 522
Ratio Ki [2]: 294
Ki [3]: 194 nM
Ki [4]: 344 nM
Ki [5]: 0.66 nM

Ki [5]: 89.5 nM
SMILES: Nc1cccc2c1C[C@@H](N1CCC(C(=O)N3CCCCC3)CC1)[C@H](O)C2

SMILES: Nc1cccc2c1C[C@@H](N1CCC(C(=O)c3ccc(F)cc3)CC1)[C@H](O)C2
Ki [3]: > 1000 nM
Ki [4]: > 1000 nM
Ki [5]: 2.4 nM

Ki [5]: 447 nM
SMILES: Nc1cccc2c1C[C@@H](O)[C@H](N1CCC(C(=O)N3CCCCC3)CC1)C2

SMILES: O=C(c1ccc(F)cc1)C1(c2ccccc2)CCN([C@@H]2Cc3ccccc3C[C@H]2O)CC1
Ki [5]: 1.83 nM

SMILES: O=C(c1ccccc1)C1CCN([C@@H]2CCCC[C@H]2O)CC1
Ratio Ki [1]: 0.5
Ratio Ki [2]: 0.4
Ki [3]: 281 nM
Ki [4]: 341 nM
Ki [5]: 650 nM

SMILES: O=C(c1ccc(Br)s1)C1CCN([C@@H]2Cc3ccccc3C[C@H]2O)CC1 (relative stereo)
Ratio Ki [1]: 133
Ratio Ki [2]: 239
Ki [3]: 129 nM
Ki [4]: 72 nM
Ki [5]: 0.54 nM

SMILES: O[C@@H]1CCCC[C@H]1N1CCC(c2ccccc2)CC1 [VESAMICOL]
Ki [4]: 34.5 nM

SMILES: O=C(c1ccc(I)s1)C1CCN([C@@H]2CCCC[C@H]2O)CC1
Ratio Ki [1]: 0.1
Ratio Ki [2]: 0.02
Ki [3]: 9.39 nM
Ki [4]: 48.9 nM
Ki [5]: 560 nM

SMILES: Nc1cccc2c1C[C@@H](N1CCC(C(=O)c3cccs3)CC1)[C@H](O)C2
Ki [3]: > 1000 nM
Ki [4]: > 1000 nM
Ki [5]: 4.9 nM

SMILES: O=C(C1CCN([C@@H]2Cc3ccccc3C[C@H]2O)CC1)N1CCC(c2ccccc2)CC1 (relative stereo)
Ratio Ki [2]: 24.3
Ki [3]: 50.2 nM
Ki [4]: > 1000 nM
Ki [5]: 2.07 nM

SMILES: Nc1cccc2c1C[C@@H](O)[C@H](N1CCC(C(=O)c3ccc(Br)s3)CC1)C2
Ratio Ki [1]: 4.1
Ratio Ki [2]: 16.4
Ki [3]: 483 nM
Ki [4]: 121 nM
Ki [5]: 29.4 nM

SMILES: O=C(c1ccc(F)cc1)C1CCN([C@@H]2CCCC[C@H]2O)CC1
Ratio Ki [1]: 0.3
Ratio Ki [2]: 0.7
Ki [3]: 303 nM
Ki [4]: 113 nM
Ki [5]: 423 nM

SMILES: O=C(Cc1ccccc1)C1(c2ccccc2)CCN([C@@H]2Cc3ccccc3C[C@H]2O)CC1 (relative stereo)
Ki [5]: 1.38 nM

SMILES: O=C(c1ccc(Br)cc1)C1CCN([C@@H]2CCCC[C@H]2O)CC1
Ratio Ki [1]: 0.6
Ratio Ki [2]: 0.3
Ki [3]: 15.9 nM
Ki [4]: 30.1 nM
Ki [5]: 51.4 nM

SMILES: Nc1cccc2c1C[C@@H](O)[C@H](N1CCC(C(=O)c3cccs3)CC1)C2
Ki [3]: > 1000 nM
Ki [4]: > 1000 nM
Ki [5]: 134 nM

SMILES: Nc1cccc2c1C[C@@H](N1CCC(C(=O)c3ccc(Br)s3)CC1)[C@H](O)C2
Ki [3]: > 1000 nM
Ki [4]: > 1000 nM
Ki [5]: 0.41 nM

SMILES: O=C(c1ccc(Br)s1)C1CCN([C@@H]2CCCC[C@H]2O)CC1
Ratio Ki [1]: 0.8
Ratio Ki [2]: 0.6
Ki [3]: 29.5 nM
Ki [4]: 35.7 nM
Ki [5]: 46.8 nM

Ki [5]: 5 nM
SMILES: O=C(c1cccs1)C1CCN([C@@H]2Cc3ccccc3C[C@H]2O)CC1 (relative stereo)

SMILES: Nc1cccc2c1C[C@@H](O)[C@H](N1CCC(C(=O)c3ccc(F)cc3)CC1)C2
Ratio Ki [1]: 46.4
Ratio Ki [2]: 65.4
Ki [3]: 497 nM
Ki [4]: 353 nM
Ki [5]: 7.6 nM

SMILES: O=C(C1CCN([C@@H]2Cc3ccccc3C[C@H]2O)CC1)N1CCN(Cc2ccccc2)CC1 (relative stereo)
Ratio Ki [2]: 56.8
Ki [3]: 118 nM
Ki [4]: > 1000 nM
Ki [5]: 2.08 nM

Ki [5]: 763 nM
SMILES: O=C(c1cccs1)C1CCN([C@@H]2CCCC[C@H]2O)CC1

SMILES: CCOC(=O)C1CCN([C@@H]2Cc3ccccc3C[C@H]2O)CC1 (relative stereo)
Ki [3]: > 1000 nM
Ki [4]: > 1000 nM
Ki [5]: 68.5 nM

SMILES: O=C(c1ccccc1)C1(c2ccccc2)CCN([C@@H]2CCCC[C@H]2O)CC1
Ki [5]: 68.5 nM

SMILES: O=C(C1CCN([C@@H]2Cc3ccccc3C[C@H]2O)CC1)N1CCCCC1 (relative stereo)
Ki [3]: > 1000 nM
Ki [4]: > 1000 nM
Ki [5]: 31 nM

SMILES: O=C(c1ccccc1)C1(c2ccccc2)CCN([C@@H]2Cc3ccccc3C[C@H]2O)CC1 (relative stereo)
Ki [5]: 1.64 nM

SMILES: O=C(C1CCN([C@@H]2Cc3ccccc3C[C@H]2O)CC1)N1CCC(Cc2ccccc2)CC1 (relative stereo)
Ratio Ki [2]: 8.3
Ki [3]: 19.9 nM
Ki [4]: > 1000 nM
Ki [5]: 2.4 nM

SMILES: Nc1cccc2c1C[C@@H](N1CCC(C(=O)c3ccc(Br)cc3)CC1)[C@H](O)C2
Ratio Ki [1]: > 1890
Ratio Ki [2]: 746
Ki [3]: 395 nM
Ki [4]: > 1000 nM
Ki [5]: 0.53 nM
